Data set [1] has as its system Pseudomonas aeruginosa. Put plainly: Antibacterial activity against Pseudomonas aeruginosa CIP100720 after 18 to 24 hrs by broth dilution method. In kind it is functional. (In general: Dilution methods test growth across graded concentrations, often in twofold steps.)
Data set [2] deals with Staphylococcus aureus. Put plainly: Antibacterial activity against Staphylococcus aureus SA1199 after 18 to 24 hrs by broth dilution method. In kind it is functional.
The test system of data set [3] is Staphylococcus aureus. Description: Antibacterial activity against Staphylococcus aureus CIP 7625 after 18 to 24 hrs by broth dilution method. The data set is classed as functional.
The subject of data set [4] is Klebsiella pneumoniae. Put plainly: Antibacterial activity against Klebsiella pneumoniae CIP82.91 after 18 to 24 hrs by broth dilution method. In kind it is functional.
For data set [5], the system named is Enterococcus faecium. Description: Antibacterial activity against Enterococcus faecium DSMZ 20477 after 18 to 24 hrs by broth dilution method. The data set is classed as functional.
The test system of data set [6] is Staphylococcus aureus. Description: Antibacterial activity against Staphylococcus aureus SA1199B over-expressing NorA after 18 to 24 hrs by broth dilution method. The data set is classed as functional.
Data set [7] concerns Acinetobacter baumannii. Put plainly: Antibacterial activity against Acinetobacter baumannii ATCC 19606 after 18 to 24 hrs by broth dilution method. In kind it is functional. The settings on record: ATCC 19606 = CIP 70.34 = JCM 6841.
Data set [8] relates to Escherichia coli. Put plainly: Antibacterial activity against Escherichia coli CIP54.8 after 18 to 24 hrs by broth dilution method. The data set is classed as functional.
The test system of data set [9] is Klebsiella aerogenes. Put plainly: Antibacterial activity against Enterobacter aerogenes ATCC 13048 after 18 to 24 hrs by broth dilution method. In kind it is functional.
Data set [10] concerns HepG2. Description: Cytotoxicity against human HepG2 cells assessed as reduction in cell viability after 24 hrs by WST1 assay. The data set is classed as cell-based. The settings on record: hepg2, 24 h. In outline: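 Human hepatocyte HepG2 cultures were exposed to test material. IC50 was taken as the concentration giving a 50% decrease in cell respiration relative to the untreated control culture.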
For orientation: Formazan colour is commonly taken as a measure of viable cells.

Data on 7 compounds can be found in ChEMBL document CHEMBL4184285, “Antibacterial activities of mono-, di- and tri-substituted triphenylamine-based phosphonium ionic liquids” (Bioorg Med Chem Lett, 2018).

SMILES strings stand for the structures.

The term MIC denotes the smallest concentration in the dilution series that meets the test's criterion for growth inhibition.

In the case of `CCCC[P+](CCCC)(CCCC)CCCCCCOCc1ccc(N(c2ccccc2)c2ccccc2)cc1.[Cl-]`, the minimum inhibitory concentration (MIC) in data set [1] worked out at 32 µg/mL; in data set [2] it was 0.5 µg/mL; in data set [3], 1 µg/mL; in data set [4] it was 16 µg/mL; in data set [5], 1 µg/mL; in [6], 0.5 µg/mL. The MIC in data set [7], in data set [8] and in data set [9] was 16 µg/mL each time.

Turning to `CCCCCC[P+](CCCCCC)(CCCCCC)CCCCCCCCCCOCc1ccc(N(c2ccccc2)c2ccccc2)cc1.[Br-]`, the MIC worked out at 64 µg/mL in data set [1]; 1 µg/mL in data set [2]; 2 µg/mL in data set [3]; 32 µg/mL in data set [4]; 8 µg/mL in data set [5]; 2 µg/mL in data set [6]. Further, the MIC in data set [7] is 16 µg/mL; in data set [8] it was 32 µg/mL; in [9], above 64 µg/mL.

As to `CCCCCC[P+](CCCCCC)(CCCCCC)CCCCCCOCc1ccc(N(c2ccccc2)c2ccccc2)cc1.[Cl-]`, the MIC in data set [1] was 16 µg/mL; in data set [2] it was 2 µg/mL; in data set [3], 2 µg/mL; in data set [4], above 64 µg/mL; in data set [5], 4 µg/mL; in data set [6], 2 µg/mL. The MIC in [7], in [8] and in data set [9] was above 64 µg/mL throughout. Further, the Activity in data set [10] came to 0.09%.

As for `CCCCCCCC[P+](CCCCCCCC)(CCCCCCCC)CCCCCCOCc1ccc(N(c2ccccc2)c2ccccc2)cc1.[Cl-]`, the MIC in [1] was above 64 µg/mL; in [2], 8 µg/mL; in [3], 8 µg/mL; in [4], above 64 µg/mL; in data set [5], 16 µg/mL; in data set [6], 8 µg/mL. The MIC in data set [7], in [8] and in data set [9] was above 64 µg/mL each time.

Consider `CCCCCC[P+](CCCCCC)(CCCCCC)CCCCCCOCc1ccc(N(c2ccccc2)c2ccccc2)cc1.[Br-]`, for which the minimal inhibitory concentration (MIC) in [1] is 64 µg/mL; in [2], 2 µg/mL; in data set [3], 2 µg/mL; in data set [4], 64 µg/mL; in data set [5] it was 4 µg/mL; in data set [6], 2 µg/mL. Also, the minimal inhibitory concentration (MIC) is 64 µg/mL in data set [7], above 64 µg/mL in [8] and above 64 µg/mL in [9].

With `CCCCCC[P+](CCCCCC)(CCCCCC)CCCCCCOCc1ccc(N(c2ccc(COCCCCCC[P+](CCCCCC)(CCCCCC)CCCCCC)cc2)c2ccc(COCCCCCC[P+](CCCCCC)(CCCCCC)CCCCCC)cc2)cc1.[Cl-].[Cl-].[Cl-]`, the MIC was above 64 µg/mL in data set [1]; 2 µg/mL in [2]; 2 µg/mL in data set [3]; 16 µg/mL in data set [4]; 4 µg/mL in data set [5]; 2 µg/mL in [6]. The minimum inhibitory concentration (MIC) was found to be 16 µg/mL in data set [7], 32 µg/mL in data set [8] and 64 µg/mL in data set [9]. For the same compound, the Activity in data set [10] came out at 4.28%.

`CCCCCC[P+](CCCCCC)(CCCCCC)CCCCCCOCc1ccc(N(c2ccccc2)c2ccc(COCCCCCC[P+](CCCCCC)(CCCCCC)CCCCCC)cc2)cc1.[Cl-].[Cl-]`: the MIC in data set [1] was determined as 64 µg/mL; in data set [2], 2 µg/mL; in data set [3], 2 µg/mL; in data set [4] it was 16 µg/mL; in data set [5], 2 µg/mL; in data set [6] it was 2 µg/mL. For the same compound, the MIC in data set [7] is 16 µg/mL; in [8], 32 µg/mL; in data set [9], above 64 µg/mL. Also, the Activity in data set [10] was 4.16%.
